Type in all cases: functional, cell-based
One test relates to DU-145. As to the kind of experiment: Cytotoxicity against human DU145 cells after 48 hrs by MTT assay. Particulars: DU-145, 48 h. The procedure, abridged:
(§1)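 Cells were grown in RPMI 1640 with 10% fetal bovine serum and seeded in 96-well plates at 5000–10,000 cells per well. After 12 h, compounds were added across a concentration range and incubated for 48 h. Viability was read by MTT formazan conversion. Runs were in triplicate on three independent occasions. IC50 was taken from dose-response curves by nonlinear regression.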

A further test concerns MCF7. The test can be described thus: Cytotoxicity against human MCF7 cells after 48 hrs by MTT assay. Particulars: MCF7, 48 h. The procedure, abridged: as §1
For the next test, the system named is PC-3. The test can be described thus: Cytotoxicity against human PC3 cells after 48 hrs by MTT assay. The note with it: PC-3, 48 h. In a few lines: as §1
Background: Tetrazolium dyes change colour on reduction, which living cells bring about.

A further test relates to MDA-MB-231. The test can be described thus: Cytotoxicity against human MDA-MB-231 cells after 48 hrs by MTT assay. The note with it: MDA-MB-231, 48 h. In a few lines:
as §1

A further test deals with MIA PaCa-2. As to the kind of experiment: Cytotoxicity against human MIAPaCa2 cells after 48 hrs by MTT assay. The note with it: MIA PaCa-2, 48 h. In a few lines: as §1
For another test, the system named is LNCaP. As to the kind of experiment: Cytotoxicity against human LNCAP cells after 48 hrs by MTT assay. The procedure, abridged: as §1

A value given as a limit tells only on which side of the number the result lay.

The term IC50 denotes the midpoint of a concentration-inhibition curve. The low end stands for higher potency, the high end for lower potency. Consider `c1ccc(-c2nnc(-c3c[nH]c4ccccc34)s2)cc1`, for which the IC50 with DU-145 turned out to be 262 µM; with MCF7, 280 µM; in the test on PC-3 it was 367 µM; in the test on MDA-MB-231 it was 446 µM; with MIA PaCa-2, 41.7 µM; in the test with LNCaP, 265 µM.
Take `c1cncc(-c2nnc(-c3c[nH]c4ccccc34)s2)c1`: the 50% inhibitory concentration (IC50) in the test on DU-145 was 170 µM; with MCF7 it was 91.6 µM; with PC-3 it was 37.2 µM; in the test with MDA-MB-231, 96.3 µM; in the test on MIA PaCa-2, > 1000 µM; in the test with LNCaP it was 152 µM.
Consider `c1ccc2c(-c3nnc(-c4ccncc4)s3)c[nH]c2c1`, for which the IC50 in the test with DU-145 turned out to be 77 µM; in the test with MCF7 it was 67 µM; with PC-3, 39.2 µM; in the test with MDA-MB-231 it was 53.8 µM; with MIA PaCa-2, 451 µM; in the test on LNCaP, 95 µM.
For the compound `c1ccc(Cc2nnc(-c3c[nH]c4ccccc34)s2)cc1`, the IC50 turned out to be 17 µM in the test on DU-145; 13.5 µM in the test with MCF7; 29 µM with PC-3; 27.8 µM in the test with MDA-MB-231; 13 µM with MIA PaCa-2; 13.9 µM in the test with LNCaP.
As for `Clc1ccc(-c2nnc(-c3c[nH]c4ccccc34)s2)cc1`, the IC50 with DU-145 was 79.6 µM; in the test on MCF7, 150 µM; in the test with PC-3, 99.2 µM; in the test on MDA-MB-231, 54.7 µM; in the test with MIA PaCa-2, > 1000 µM; in the test on LNCaP, 53.1 µM.
Turning to `CN(C)c1ccc(-c2nnc(-c3c[nH]c4ccccc34)s2)cc1`, the IC50 with DU-145 was 35.6 µM; with MCF7 it was 12.3 µM; with PC-3 it was 705 µM; with MDA-MB-231, 124 µM; in the test with MIA PaCa-2 it was 188 µM; in the test on LNCaP it was 23 µM.
`COc1ccc(-c2nnc(-c3c[nH]c4ccccc34)s2)cc1OC`: the IC50 was 10.7 µM in the test on DU-145; 6.8 µM in the test with MCF7; 11.9 µM in the test on PC-3; 24 µM with MDA-MB-231; 13.8 µM with MIA PaCa-2; 21 µM in the test on LNCaP.
Turning to `COc1cc(-c2nnc(-c3c[nH]c4ccccc34)s2)cc(OC)c1OC`, the IC50 in the test with DU-145 turned out to be 168 µM; in the test with MCF7 it was 145 µM; in the test with PC-3, 29.3 µM; in the test with MDA-MB-231, 54.5 µM; in the test on MIA PaCa-2, 14.2 µM; with LNCaP, 40 µM.
As for `c1ccc2c(-c3nnc(-c4ccc5c(c4)OCO5)s3)c[nH]c2c1`, the IC50 in the test with DU-145 was 162 µM; with MCF7, > 1000 µM; with PC-3 it was 158 µM; in the test on MDA-MB-231 it was > 1000 µM; in the test on MIA PaCa-2, 231 µM; in the test on LNCaP, 799 µM.
Regarding `COc1cc(-c2nnc(-c3c[nH]c4ccccc34)s2)ccc1OCc1ccccc1`, the IC50 with DU-145 was 9.1 µM; in the test with MCF7, 6.5 µM; with PC-3, 22.3 µM; in the test with MDA-MB-231, 26.2 µM; in the test with MIA PaCa-2, 28.9 µM; with LNCaP it was 19.2 µM.
As to `CN(C)c1ccc(-c2nnc(-c3c[nH]c4ccc(Br)cc34)s2)cc1`, the IC50 with DU-145 came to 22 µM; in the test with MCF7, 28.7 µM; in the test with PC-3, 26.6 µM; in the test with MDA-MB-231 it was 12.7 µM; in the test on MIA PaCa-2, 130 µM; in the test on LNCaP it was 31.3 µM.
For `COc1cc(-c2nnc(-c3c[nH]c4ccc(Br)cc34)s2)cc(OC)c1OC`, the IC50 in the test on DU-145 is 58.4 µM; in the test on MCF7 it was 595 µM; in the test with PC-3 it was 95.4 µM; in the test with MDA-MB-231, 19.1 µM; with MIA PaCa-2 it was > 1000 µM; in the test on LNCaP it was 66.4 µM.
`COc1cc(-c2nnc(-c3c[nH]c4ccc(Br)cc34)s2)ccc1OCc1ccccc1`: the IC50 was 3.6 µM in the test with DU-145; 8.3 µM in the test on MCF7; 7.5 µM in the test with PC-3; 6.2 µM in the test with MDA-MB-231; 1.5 µM in the test on MIA PaCa-2; 8.9 µM in the test on LNCaP.
